Experimental data pooled from the literature.
Compare with care: the assays were run in different laboratories.
Target: Cannabinoid receptor 2 (CNR2, Homo sapiens, UniProt P34972)
Observed: ligand displacement
Technique: radioligand

| SMILES | setting | Ki |
| --- | --- | --- |
| CCOC(=O)C(CC)(CCCSCCOCCOCCOCCOCCNC(=O)OC(C)(C)C)NC(=O)c1ccc(C2CC2)c(Cc2ccc(F)cc2)n1 (stereo not drawn) | cell membranes | 140 nM |
| CCCCCc1cc(O)c2c(c1)OC(C)(C)[C@@H]1CC=C(C)[C@H](O)[C@@H]21 | cell membranes | 30 nM |
| CC/C(=C(\c1ccc(O)cc1)c1ccc(OCCN(C)C)cc1)c1ccccc1 | cell membranes | 900 nM |
| CC1(C)C(C(=O)c2cn(CCCCCF)c3ccccc23)C1(C)C | cell membranes | 2.13 nM |
| CCCc1cc(O)c2c(c1)OC(C)(C)c1ccc(C)cc1-2 | cell membranes | 4780 nM |
| Cc1c(C(=O)Nc2ccc(C(F)(F)F)cn2)nc(-c2ccc(Cl)cc2Cl)n1-c1ccc(OS(=O)(=O)CCC(F)(F)F)cc1 | cell membranes | 4.9 nM |
| CCOC(=O)[C@](CC)(CCC[S+]([O-])CCOCCOCCNC(=O)OC(C)(C)C)NC(=O)c1ccc(C2CC2)c(Cc2ccc(F)cc2)n1 (stereo partly drawn) | cell membranes | 29 nM |
| CCCCCc1cc(O)c2c(c1)OC(C)(C)c1ccc(C)cc1-2 | cell membranes | 73 nM |
| CCCS(=O)(=O)Oc1ccc(-n2c(-c3ccc(Cl)cc3Cl)nc(C(=O)NN3CCCCC3)c2C)cc1 | cell membranes | 35 nM |
| CCCCCn1c2ccccc2c2cc(C(=O)NCC3CCN(CC(=O)NC(C)(C)C)CC3)ccc21 | – | > 5000 nM |
| CCCCCc1cc(O)c(C/C=C(\C)CCC=C(C)C)c(O)c1C(=O)O | cell membranes | > 10000 nM |
| CCOC(=O)C(CC)(CCCSC)NC(=O)c1ccc(C2CC2)c(Cc2ccc(F)cc2)n1 (stereo not drawn) | cell membranes | 1.3 nM |
| Cc1nc([C@@](C)(CC2CC2)NC(=O)c2cc(OCC(F)(F)F)c(C3CC3)cn2)no1 | cell membranes | 76 nM |
| CCCCCc1cc(O)c2c(c1)OC(C)(C)c1cc(O)c(C)cc1-2 | cell membranes | 11 nM |
| CCCC(C)(C)c1ccc2c(c1)OC(C)(C)[C@@H]1CC=C(C)C[C@@H]21 | cell membranes | 34.9 nM |
